Test results reported in ChEMBL document CHEMBL5724801, “EUbOPEN Chemogenomics Library - Multiplex” (2024).
Several values for one entry are separate records, joined by “and”; a condition that tells them apart may be missing. Equal entries are not always repeated.

System: U2OS
Assay: Multiplex assay against U2OS
Assay type: toxicity, cell-based
Conditions: human
Outline: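 Phenotypes for tubulin, mitochondrial mass and membrane permeability are expressed as per cents of healthy-nucleus cells. Cells were stained live at seeding with Hoechst33342, BioTracker Green Microtubule Cytoskeleton Dye, MitoTracker Red and Annexin V Alexa Fluor 680, then imaged after compound addition on a CQ1 microscope at 37°C and 5% CO2. Machine-learning gating in CellPathfinder separated Hoechst high-intensity objects from normal cells, divided normal cells by nuclear state (healthy, pyknosed, fragmented) and divided pyknosed cells into mitotic or apoptotic.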

[1] = 12 h, 1 µM, compound concentration 1 uM
[2] = 12 h, 10 µM, compound concentration 10 uM
[3] = 24 h, 1 µM, compound concentration 1 uM
[4] = 24 h, 10 µM, compound concentration 10 uM
[5] = 48 h, 1 µM, compound concentration 1 uM
[6] = 48 h, 10 µM, compound concentration 10 uM

CCOC(=O)c1c(/C(C#N)=C\N)c2ccc(Cl)c(Cl)c2n1C
Population Apoptotic (%) [1]: 47.83% and 43.48% | Population Fragmented Nuclei (%) [1]: 0.85% and 4.7% | Population Healthy Nuclei (%) [1]: 89.38% and 79.87% | Population Hoechst High Intensity Objects (%) [1]: 0% | Population Membrane Permeable-Phenotype (%) [1]: 1.19% and 0.84% | Population Mitochondria Different-Phenotype (%) [1]: 0% and 5.88% | Population Mitotic Cells (%) [1]: 52.17% and 56.52% | Population Normal (%) [1]: 100% | Population Pyknosed Nuclei (%) [1]: 9.77% and 15.44% | Population Tubulin-Different-Phenotype (%) [1]: 0.95% and 0.84% | Population Apoptotic (%) [2]: 43.9% and 26.67% | Population Healthy Nuclei (%) [2]: 86.92% and 80.49% | Population Hoechst High Intensity Objects (%) [2]: 0% | Population Membrane Permeable-Phenotype (%) [2]: 0% and 3.64% | Population Mitochondria Different-Phenotype (%) [2]: 0% and 2.42% | Population Mitotic Cells (%) [2]: 56.1% and 73.33% | Population Normal (%) [2]: 100% | Population Pyknosed Nuclei (%) [2]: 11.17% and 7.32% | Population Tubulin-Different-Phenotype (%) [2]: 0.31% and 0% | Total Cell Count [2]: 367 and 205 | Population Apoptotic (%) [3]: 38.46% and 52.38% | Population Fragmented Nuclei (%) [3]: 0.82% and 3.3% | Population Healthy Nuclei (%) [3]: 90.7% and 85.16% | Population Hoechst High Intensity Objects (%) [3]: 0% | Population Membrane Permeable-Phenotype (%) [3]: 0.9% and 3.87% | Population Mitochondria Different-Phenotype (%) [3]: 0% and 2.58% | Population Mitotic Cells (%) [3]: 61.54% and 47.62% | Population Normal (%) [3]: 100% | Population Pyknosed Nuclei (%) [3]: 8.48% and 11.54% | Population Tubulin-Different-Phenotype (%) [3]: 1.62% and 1.29% | Population Apoptotic (%) [4]: 49.09% and 33.33% | Population Fragmented Nuclei (%) [4]: 1.8% and 9.69% | Population Healthy Nuclei (%) [4]: 87.17% and 84.5% | Population Hoechst High Intensity Objects (%) [4]: 0% | Population Membrane Permeable-Phenotype (%) [4]: 0.46% and 1.38% | Population Mitochondria Different-Phenotype (%) [4]: 0% and 1.38% | Population Mitotic Cells (%) [4]: 50.91% and 66.67% | Population Normal (%) [4]: 100% | Population Pyknosed Nuclei (%) [4]: 11.02% and 5.81% | Population Tubulin-Different-Phenotype (%) [4]: 0.92% and 0.46% | Total Cell Count [4]: 499 and 258 | Population Apoptotic (%) [5]: 46.46% and 70.83% | Population Fragmented Nuclei (%) [5]: 2.55% and 2.93% | Population Healthy Nuclei (%) [5]: 88.73% and 89.25% | Population Hoechst High Intensity Objects (%) [5]: 0% | Population Membrane Permeable-Phenotype (%) [5]: 0.6% and 3.28% | Population Mitochondria Different-Phenotype (%) [5]: 0% and 2.55% | Population Mitotic Cells (%) [5]: 53.54% and 29.17% | Population Normal (%) [5]: 100% | Population Pyknosed Nuclei (%) [5]: 8.71% and 7.82% | Population Tubulin-Different-Phenotype (%) [5]: 0.4% and 1.82% | Population Apoptotic (%) [6]: 37.84% and 47.83% | Population Fragmented Nuclei (%) [6]: 3.52% and 4.86% | Population Healthy Nuclei (%) [6]: 85.01% and 83.38% | Population Hoechst High Intensity Objects (%) [6]: 0% | Population Membrane Permeable-Phenotype (%) [6]: 1.09% and 0.92% | Population Mitochondria Different-Phenotype (%) [6]: 0% and 1.84% | Population Mitotic Cells (%) [6]: 62.16% and 52.17% | Population Normal (%) [6]: 100% | Population Pyknosed Nuclei (%) [6]: 11.48% and 11.76% | Population Tubulin-Different-Phenotype (%) [6]: 1.09% and 0% | Total Cell Count [6]: 967 and 391

Cc1c(C(=O)NCCCN(C)C)sc2ncnc(Nc3ccc(F)cc3OC(C)CF)c12 (centres undefined)
Population Apoptotic (%) [1]: 44.9% and 30.77% | Population Fragmented Nuclei (%) [1]: 1.42% and 2.65% | Population Healthy Nuclei (%) [1]: 84.66% and 80.13% | Population Hoechst High Intensity Objects (%) [1]: 0% | Population Membrane Permeable-Phenotype (%) [1]: 0.67% and 4.13% | Population Mitochondria Different-Phenotype (%) [1]: 0% and 15.7% | Population Mitotic Cells (%) [1]: 55.1% and 69.23% | Population Normal (%) [1]: 100% | Population Pyknosed Nuclei (%) [1]: 13.92% and 17.22% | Population Tubulin-Different-Phenotype (%) [1]: 2.68% and 0% | Total Cell Count [1]: 352 and 151 | Population Apoptotic (%) [2]: 33.33% and 29.55% | Population Fragmented Nuclei (%) [2]: 6.74% and 4.73% | Population Healthy Nuclei (%) [2]: 69.66% and 65.54% | Population Hoechst High Intensity Objects (%) [2]: 0% | Population Membrane Permeable-Phenotype (%) [2]: 10.97% and 18.56% | Population Mitotic Cells (%) [2]: 66.67% and 70.45% | Population Normal (%) [2]: 100% | Population Pyknosed Nuclei (%) [2]: 23.6% and 29.73% | Population Tubulin-Different-Phenotype (%) [2]: 31.61% and 29.9% | Population Apoptotic (%) [3]: 56% and 51.85% | Population Fragmented Nuclei (%) [3]: 3.61% and 5.17% | Population Healthy Nuclei (%) [3]: 85.77% and 79.31% | Population Hoechst High Intensity Objects (%) [3]: 0% | Population Membrane Permeable-Phenotype (%) [3]: 1.49% and 4.35% | Population Mitotic Cells (%) [3]: 44% and 48.15% | Population Normal (%) [3]: 100% | Population Pyknosed Nuclei (%) [3]: 10.62% and 15.52% | Population Tubulin-Different-Phenotype (%) [3]: 1.98% and 0% | Total Cell Count [3]: 471 and 174 | Population Apoptotic (%) [4]: 35% and 38.46% | Population Fragmented Nuclei (%) [4]: 3.34% and 4.57% | Population Healthy Nuclei (%) [4]: 63.26% and 58.29% | Population Hoechst High Intensity Objects (%) [4]: 0% | Population Membrane Permeable-Phenotype (%) [4]: 3.96% and 12.75% | Population Mitotic Cells (%) [4]: 65% and 61.54% | Population Normal (%) [4]: 100% | Population Pyknosed Nuclei (%) [4]: 33.4% and 37.14% | Population Tubulin-Different-Phenotype (%) [4]: 59.08% and 40.2% | Total Cell Count [4]: 479 and 175 | Population Apoptotic (%) [5]: 48.89% and 51.28% | Population Fragmented Nuclei (%) [5]: 4.16% and 5.07% | Population Healthy Nuclei (%) [5]: 85.73% and 80.8% | Population Hoechst High Intensity Objects (%) [5]: 0% | Population Membrane Permeable-Phenotype (%) [5]: 1.31% and 1.35% | Population Mitochondria Different-Phenotype (%) [5]: 0.13% and 8.52% | Population Mitotic Cells (%) [5]: 51.11% and 48.72% | Population Normal (%) [5]: 100% | Population Pyknosed Nuclei (%) [5]: 10.11% and 14.13% | Population Tubulin-Different-Phenotype (%) [5]: 2.1% and 0.45% | Population Apoptotic (%) [6]: 53.75% and 63.55% | Population Fragmented Nuclei (%) [6]: 4.47% and 3.47% | Population Healthy Nuclei (%) [6]: 48.42% and 34.68% | Population Hoechst High Intensity Objects (%) [6]: 0.19% and 1.14% | Population Membrane Permeable-Phenotype (%) [6]: 12.31% and 18.33% | Population Mitotic Cells (%) [6]: 46.25% and 36.45% | Population Normal (%) [6]: 99.81% and 98.86% | Population Pyknosed Nuclei (%) [6]: 47.11% and 61.85% | Population Tubulin-Different-Phenotype (%) [6]: 44.62% and 53.33%

Cc1ccc(-c2c(C(=O)CF)n(CCCO)c3ncnc(N)c23)cc1
Population Apoptotic (%) [1]: 36.11% and 57.14% | Population Fragmented Nuclei (%) [1]: 2.07% and 1.92% | Population Healthy Nuclei (%) [1]: 88.63% and 84.62% | Population Hoechst High Intensity Objects (%) [1]: 0% | Population Membrane Permeable-Phenotype (%) [1]: 0.29% and 2.27% | Population Mitochondria Different-Phenotype (%) [1]: 0% and 2.27% | Population Mitotic Cells (%) [1]: 63.89% and 42.86% | Population Normal (%) [1]: 100% | Population Pyknosed Nuclei (%) [1]: 9.3% and 13.46% | Population Tubulin-Different-Phenotype (%) [1]: 0.29% and 0% | Population Apoptotic (%) [2]: 50% and 52.94% | Population Fragmented Nuclei (%) [2]: 1.91% and 5.78% | Population Healthy Nuclei (%) [2]: 88.83% and 84.39% | Population Hoechst High Intensity Objects (%) [2]: 0% | Population Membrane Permeable-Phenotype (%) [2]: 0.61% and 4.11% | Population Mitochondria Different-Phenotype (%) [2]: 0% and 3.42% | Population Mitotic Cells (%) [2]: 50% and 47.06% | Population Normal (%) [2]: 100% | Population Pyknosed Nuclei (%) [2]: 9.26% and 9.83% | Population Tubulin-Different-Phenotype (%) [2]: 0.61% and 0% | Total Cell Count [2]: 367 and 173 | Population Apoptotic (%) [3]: 47.37% and 40% | Population Fragmented Nuclei (%) [3]: 1.55% and 4.48% | Population Healthy Nuclei (%) [3]: 91.09% and 84.33% | Population Hoechst High Intensity Objects (%) [3]: 0% | Population Membrane Permeable-Phenotype (%) [3]: 0.43% and 3.54% | Population Mitochondria Different-Phenotype (%) [3]: 0% and 2.65% | Population Mitotic Cells (%) [3]: 52.63% and 60% | Population Normal (%) [3]: 100% | Population Pyknosed Nuclei (%) [3]: 7.36% and 11.19% | Population Tubulin-Different-Phenotype (%) [3]: 0.21% and 0.88% | Population Apoptotic (%) [4]: 54.05% and 43.48% | Population Fragmented Nuclei (%) [4]: 2.71% and 3.7% | Population Healthy Nuclei (%) [4]: 89.58% and 86.83% | Population Hoechst High Intensity Objects (%) [4]: 0% | Population Membrane Permeable-Phenotype (%) [4]: 0.93% and 5.21% | Population Mitochondria Different-Phenotype (%) [4]: 0% and 4.27% | Population Mitotic Cells (%) [4]: 45.95% and 56.52% | Population Normal (%) [4]: 100% | Population Pyknosed Nuclei (%) [4]: 7.71% and 9.47% | Population Tubulin-Different-Phenotype (%) [4]: 1.4% and 0.47% | Total Cell Count [4]: 480 and 243 | Population Apoptotic (%) [5]: 33.82% and 20% | Population Fragmented Nuclei (%) [5]: 3.18% and 5% | Population Healthy Nuclei (%) [5]: 89.85% and 81.36% | Population Hoechst High Intensity Objects (%) [5]: 0% | Population Membrane Permeable-Phenotype (%) [5]: 1.26% and 1.12% | Population Mitochondria Different-Phenotype (%) [5]: 0% and 2.23% | Population Mitotic Cells (%) [5]: 66.18% and 80% | Population Normal (%) [5]: 100% | Population Pyknosed Nuclei (%) [5]: 6.97% and 13.64% | Population Tubulin-Different-Phenotype (%) [5]: 0.34% and 0.56% | Population Apoptotic (%) [6]: 49.33% and 48.98% | Population Fragmented Nuclei (%) [6]: 2.94% and 2.66% | Population Healthy Nuclei (%) [6]: 89.18% and 85.47% | Population Hoechst High Intensity Objects (%) [6]: 0% | Population Membrane Permeable-Phenotype (%) [6]: 0.94% and 1.13% | Population Mitochondria Different-Phenotype (%) [6]: 0% and 1.42% | Population Mitotic Cells (%) [6]: 50.67% and 51.02% | Population Normal (%) [6]: 100% | Population Pyknosed Nuclei (%) [6]: 7.88% and 11.86% | Population Tubulin-Different-Phenotype (%) [6]: 1.06% and 0.57% | Total Cell Count [6]: 952 and 413
